Results as given in article PMC7445463 (Diabetologia, 2020).
Values joined by “and” are separate entries in the source; they are usually repeats but may differ in a detail not shown here. Equal entries are not always repeated. Each block holds one compound with its values, some of them ahead of it.

Tests used:
[1] = test system: mouse and human primary PaSC and immortalized imPaSC; experiment: Signalling and gene expression in pancreatic stellate cells; assay type: cell-based; conditions: Met 0.1-10 mM
[2] = test system: diabetic patients with chronic heart failure; assay type: in vivo, human; conditions: metformin 2 g/day for 3 months
glucokinase [3] = target: T1, glucokinase (Homo sapiens, UniProt P35557); experiment: Simplici-T1 Phase 1b/2 trial; assay type: in vivo
T1 sequence (P35557 1-465): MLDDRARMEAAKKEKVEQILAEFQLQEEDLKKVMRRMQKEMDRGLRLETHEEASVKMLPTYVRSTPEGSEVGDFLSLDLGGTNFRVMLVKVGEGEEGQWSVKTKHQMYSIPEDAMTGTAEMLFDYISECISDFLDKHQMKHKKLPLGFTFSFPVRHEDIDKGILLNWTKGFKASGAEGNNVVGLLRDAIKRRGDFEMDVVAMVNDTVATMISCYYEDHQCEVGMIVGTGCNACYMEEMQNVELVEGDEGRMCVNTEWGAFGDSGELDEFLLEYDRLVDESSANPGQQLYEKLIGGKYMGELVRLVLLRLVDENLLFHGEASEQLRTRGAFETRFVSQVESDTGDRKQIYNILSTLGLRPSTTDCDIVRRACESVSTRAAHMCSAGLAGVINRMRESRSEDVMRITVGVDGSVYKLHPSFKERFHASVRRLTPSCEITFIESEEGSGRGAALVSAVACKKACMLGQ

glucokinase [4] = target: T1, glucokinase; conditions: type 2 diabetes (n=190); cited from earlier work
[5] = Intrajejunal metformin with or without bile exclusion or TCA, T2DM; assay type: in vivo, human; conditions: 1 g intrajejunal; endogenous bile included
[6] = 42-h fast crossover trial with or without metformin; assay type: in vivo, human; conditions: 1 g twice daily for a week
[7] = test system: patients with type 2 diabetes; experiment: Network meta-analysis of antidiabetic medications on blood pressure; parameters: species or system human; conditions: frequentist random-effects network meta-analysis, 192 studies
[8] = test system: human hepatocytes (HepG2); experiment: GDF15 and FGF21 expression in hepatocytes; assay type: cell-based; conditions: 2 mM, up to 24-h
[9] = Serum uteroglobin before and after metformin monotherapy; assay type: in vivo, human; conditions: after 12 months monotherapy; before 14.43±0.97; n=20
[10] = metformin vs placebo crossover in DM and chronic heart failure; assay type: in vivo, human; conditions: 2 g/day, 3 months vs placebo
[11] = Portal vein and arterialized lactate after oral metformin; assay type: in vivo, human; conditions: 90 minutes after 1000 mg oral
human heart = experiment: Metformin uptake in the human heart by PET scanning; assay type: in vivo
[12] = DIO mice under 50% dietary restriction, indirect calorimetry; assay type: in vivo, mouse
DIO C57/B6 mice = experiment: gastric emptying and weight in DIO mice; assay type: in vivo, mouse; conditions: 14-day
[13] = stated as background; cited from earlier work
[14] = Insulin icodec vs IGlar U100 26-week phase 2 trial; assay type: in vivo, human
Summary of the method: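 Randomized, double-blind, double-dummy, treat-to-target phase 2 trial lasting 26 weeks. Participants were insulin-naïve adults with T2D and HbA1c 7.0-9.5% on metformin ± DPP4i, randomized 1:1 (n=247). Starting doses were 70 U once weekly or 10 U once daily, titrated weekly to a pre-breakfast SMBG target of 3.9-6.0 mmol/L. The primary endpoint was HbA1c change from baseline to week 26; FPG and mean weekly dose over the last two weeks were secondary.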

[15] = test system: individuals with type 2 diabetes; experiment: insulin icodec PK/PD trial; parameters: species or system human; conditions: in vivo
HG-CD34+ stem cells = experiment: ROS production in CD34+ stem cells; assay type: cell-based, human; conditions: n=3
individuals with obesity = assay type: in vivo, human
[16] = test system: human ventricular cardiac fibroblasts (HCF); experiment: Human ventricular cardiac fibroblasts, mRNA expression by RT-qPCR; assay type: cell-based; conditions: TGF-β treatment; p<0.01

Compound: CN(C)C(=N)N=C(N)N [MET, metformin]
levels of yes-associated protein 1 (YAP) [1]: inhibited
cardiac functions as assessed by echocardiography and spiroergometry [2]: did not change
HbA1c ([2]; compared to placebo): reduced

improvement of TIR 70-180 vs placebo (glucokinase [3]; Part 1 (n=19)): 12%
A1C vs placebo, trial product estimand (glucokinase [3]; Part 2 (n=85), 12 weeks): -0.32% and -0.3%
improvement of (daytime) TIR (glucokinase [3]; Part 2, ITT): 8%
responders (glucokinase [3]; Part 2, placebo 12%): 42%
Compound: CCCO[C@H]1CC[C@H](N(C(=O)Nc2ncc(SCC(=O)O)s2)C2CCCCC2)CC1 [TTP399]
plasma β-hydroxybutyrate or urine ketones vs placebo (glucokinase [3]; 12 weeks): no significant or clinically relevant increases
severe hypoglycemia (glucokinase [3]; 12 weeks): No incidents
A1C vs placebo (glucokinase [4]): −0.9%

metformin uptake in healthy human hearts (human heart): no uptake
Compound: CN(C)C(=N)N=C(N)N [metformin]
plasma glucose iAUC 0-180 min [5]: 516 ± 46 mmol·min/L
serum FGF21 ([6]; without 146 ± 30): 156 ± 29 ng/mL
serum GDF15 ([6]; without 607 ± 89): 1004 ± 61 ng/mL
systolic blood pressure, mean difference compared to placebo [7]: -1.21 mmHg
increase of FGF21 mRNA [8]: 12 fold
increase of GDF15 mRNA [8]: 4 fold
serum uteroglobin [9]: 16.47 ± 1.33 ng/mL
GLP-1 and peptide YY during meal test [10]: increased
increase of lactate concentration, arterialized blood [11]: 2%
increase of lactate concentration, portal vein ([11]; n=8 cirrhotic participants): 23%

Compound: CC[C@H](C)[C@H](NC(=O)[C@H](CC(C)C)NC(=O)[C@H](Cc1c[nH]c2ccccc12)NC(=O)[C@H](CCC(N)=O)NC(=O)[C@@H](NC(=O)[C@H](Cc1ccccc1)NC(=O)[C@H](C)NC(=O)[C@H](CCCCNC(=O)COCCOCCNC(=O)COCCOCCNC(=O)CC[C@H](NC(=O)CCCCCCCCCCCCCCCCCCC(=O)O)C(=O)O)NC(=O)[C@H](CCC(N)=O)NC(=O)[C@H](C)NC(=O)[C@@H](NC(=O)[C@H](CCCCN)NC(=O)[C@H](CC(=O)O)NC(=O)[C@H](CC(C)C)NC(=O)C(C)(C)NC(=O)[C@@H](NC(=O)[C@H](CO)NC(=O)[C@H](Cc1ccc(O)cc1)NC(=O)[C@H](CC(=O)O)NC(=O)[C@H](CO)NC(=O)[C@@H](NC(=O)[C@H](Cc1ccccc1)NC(=O)[C@@H](NC(=O)CNC(=O)[C@H](CCC(=O)O)NC(=O)C(C)(C)NC(=O)[C@@H](N)Cc1ccc(O)cc1)[C@@H](C)O)[C@@H](C)O)[C@@H](C)CC)[C@@H](C)CC)C(C)C)C(=O)N[C@@H](C)C(=O)NCC(=O)NCC(=O)N1CCC[C@H]1C(=O)N[C@@H](CO)C(=O)N[C@@H](CO)C(=O)NCC(=O)N[C@@H](C)C(=O)N1CCC[C@H]1C(=O)N1CCC[C@H]1C(=O)N1CCC[C@H]1C(=O)N[C@@H](CO)C(N)=O [tirzepatide]
weight loss during dietary restriction ([12]; 3 nmol/kg QD, 14 days, vehicle 15.2±1.2, pair fed 17.0±0.7): 22.4±1.3%
increase of fat utilization vs vehicle ([12]; during DR): more than 30%
energy expenditure during dietary restriction ([12]; reduction, indirect calorimetry): maintained similar to levels prior to DR
GE delay after chronic treatment (DIO C57/B6 mice): abolished after 14-day chronic treatment

Compound: Insulin icodec
terminal half-life [13]: ~ 196 hours
estimated treatment ratio of weekly dose vs IGlar U100 ([14]; 95% CI 0.69, 0.94): 0.81
estimated treatment difference HbA1c vs IGlar U100 ([14]; 95% CI -0.38, 0.02): -0.18%
estimated treatment difference FPG vs IGlar U100 ([14]; 95% CI -0.66, 0.23): -0.22 mmol/L
estimated mean HbA1c at week 26 ([14]; baseline 8.1 icodec, 8.0 IGlar U100): 6.7%
estimated mean FPG at week 26 ([14]; in vivo): 6.84 mmol/L
estimated mean weekly insulin dose, last two weeks ([14]; in vivo): 229 U/week
level 2 and 3 hypoglycaemia ([14]; on-treatment period): 53 events per 100 patient years of exposure
estimated mean change in HbA1c from baseline ([14]; week 26): -1.33 %-points

Compound: insulin icodec
geometric mean half-life (t½) [15]: 196 h

Compound: liraglutide
HG-induced production of ROS (HG-CD34+ stem cells): significant reduction
change in heart rate during the 1-year treatment phase (individuals with obesity; liraglutide 3.0 mg/day, with or without exercise, PLA -0.7): 3.7 min⁻¹
systolic and diastolic BP during the 1-year treatment phase (individuals with obesity; no group differences): decreased

Compound: transforming growth factor beta [TGF-β]
TNC expression in HCF [16]: upregulated TNC expression
